Bioassay records as filed in PubChem BioAssay.
HEK293 NFkB inh: inhibitors of PMA/ionomycin-induced NF-kB reporter, primary screen, antigen receptor NF-kB inhibitor project, cell-based, HEK-293 luciferase reporter, luminescence; inhibition, % at 3 µM; AID 465, 2006; HEK-293 NF-kB luciferase reporter; 0.21% of 62,000 active;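 active means inhibition above the mean of all tested compounds plus 3 SD, cut at about 40% in these data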;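 further: 0% = stimulated DMSO wells and 100% = 10 µM reference inhibitor 5653914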
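Timing: 1 h pretreatment, 16 h stimulation, 37 °C; system: HEK-293 cells with stable firefly luciferase reporter driven by four HIV NF-kB elements; doses: 3 µM once, 0.30% DMSO; measured by: luciferase luminescence; control set: DMSO and 10 µM reference inhibitor; repeats: single test; reagent: PMA plus ionomycin mix as NF-kB-activating stimulus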
hDAT+cocaine: changed hDAT dopamine uptake under cocaine IC80, either direction, primary screen, cocaine antagonist project, cell-based, LLC-PK1 hDAT, [14C]-dopamine uptake, MLSMR; Sodium-dependent dopamine transporter (Homo sapiens), Q01959; B-score at 10 µM; 1.3% of 110,000 active; LLC-PK1 hDAT cells, [14C]-dopamine uptake with cocaine IC80; actives deviate in either direction;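 active means Z score or B-score, a plate-position-corrected score, falls beyond the plate's 99.7% confidence bounds, in either direction; inactive means both scores lie inside the 99.7% bounds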;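 further: scored against the spread of the other compound wells on the same plate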
AP complement: alternative complement pathway inhibitors, primary screen, biochemical, ELISA, human serum, orthogonally pooled compounds. LPS-coated ELISA, C3 deposition; tested in compound mixtures. inhibition, % at 5 µM. 0.08% of 62,000 active. AID 1235, 2008;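 active means inhibition above 30% in each of the two pooled mixtures holding the compound, so the lower value exceeds 30%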;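 further: 0% = serum in Mg-EGTA without compound and 100% = EDTA serum blank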
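Test system – human serum alternative complement pathway, C3 deposition on LPS-coated wells · Buffer or medium – diluted human serum in Mg2+-EGTA GVB++ · Compound dosing – 5 µM each compound, pools of ten, 50 µM per pool · Schedule – 1 h serum-compound exposure at 37 °C · Measured by – Anti-C3 ELISA, OD 450 nm · Read-out basis – percent inhibition of C3 deposition onto LPS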
D1 allo mod: D1 CRE-luciferase signal change, two-sided – cell-based, HEK293 D1, dopamine EC30, D1 allosteric modulator project, primary screen; dopamine EC30 potentiation; actives deviate in either direction; AID 641, 2007; 5.9% of 58,000 active; B-score at 10 µM; D(1A) dopamine receptor (Homo sapiens), P21728;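 active means luminescence count or its row- and column-corrected plate score outside the 99.7% band of the plate's sample wells, on either side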
Target sequence (P21728 whole entry, looked up): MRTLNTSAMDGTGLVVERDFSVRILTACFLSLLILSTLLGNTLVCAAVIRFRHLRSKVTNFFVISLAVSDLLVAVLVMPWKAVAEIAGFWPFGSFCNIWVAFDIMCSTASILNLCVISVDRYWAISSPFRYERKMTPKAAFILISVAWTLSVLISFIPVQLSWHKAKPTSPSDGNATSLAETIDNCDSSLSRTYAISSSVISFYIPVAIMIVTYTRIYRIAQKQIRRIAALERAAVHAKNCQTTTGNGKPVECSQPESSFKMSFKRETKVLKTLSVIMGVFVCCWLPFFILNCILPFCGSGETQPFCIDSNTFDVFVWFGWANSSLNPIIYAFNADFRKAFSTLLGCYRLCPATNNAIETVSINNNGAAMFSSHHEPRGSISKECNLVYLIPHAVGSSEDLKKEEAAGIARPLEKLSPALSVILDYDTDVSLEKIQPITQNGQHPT
Ec RNAP inh: E. coli RNAP inhibitors, biochemical. DNA-directed RNA polymerase subunit beta (Escherichia coli (strain K12)), P0A8V2. E. coli RNA polymerase, fluorescence transcription assay. inhibition, %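 (tested at 10 µM)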. 0.2% of 62,000 active. AID 559, 2006; in the data active means inhibition above about 20%;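 further: 0% = enzyme without compound and 100% = no enzyme blank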
Starred values were filed as active, the others as inactive; x = not tested or not shown. Only a selection was taken, and hits are over-represented in it overall.

SMILES | HEK293 NFkB inh | hDAT+cocaine | AP complement | D1 allo mod | Ec RNAP inh
CC1CCCCC1NS(=O)(=O)c1ccc(S(=O)(=O)N2CCCC2)cc1 (stereo unspecified) | 9.0 | -5.02* | 15.7 | 0.992 | -2.5
CC(=O)Nc1ccc(NC(=O)C(C)n2nc([N+](=O)[O-])c(Br)c2C)cc1 (stereo unspecified) | x | 1.15 | x | x | x
O=C(NC1CCCCCCC1)c1ccc2c(c1)OCO2 | -9.4 | 0.194 | -4.0 | -3.52* | 3.8
COCCN1Cc2cccc(C(=O)Nc3cc(C)cc(C)c3)c2C1=O | -17.8 | 1.75* | -8.0 | -0.0752 | 7.8
CN(CC(=O)Nc1ccccc1C(=O)N1CCCC1)S(=O)(=O)c1ccc(Cl)cc1 | x | -0.381 | x | x | x
CC1=C(C#N)C2C(/C1=N/O)C2(C)C (stereo unspecified) | 9.9 | -0.631 | 12.4 | 0.143 | -1.8
CCCCSc1nc2sc3c(c2c(=O)[nH]1)CCC3 | x | 0.000193 | x | x | x
Cc1cccc(-c2cc3nc(C)cc(NCCCN(C)C)n3n2)c1 | 23.8 | 1.93 | 19.2 | -2.05 | 3.3
O=C(NCc1ccco1)c1cc(-c2ccccc2)nn1CC1CC(c2cccnc2)=NO1 (stereo unspecified) | x | 2.15* | x | x | x
CCN(CC)S(=O)(=O)c1ccc2c3c(cccc13)C(=O)N2 | 6.2 | 2.54* | 4.9 | 0.194 | -2.2
Cc1cc(O)c(C(C)C)cc1NS(=O)(=O)c1ccccc1 | 15.6 | 0.235 | 11.5 | -1.4 | -1.9
Cc1ccc(-n2c(CNc3ccc(F)cc3)nnc2SCC(=O)N2CCCC2)cc1 | 5.6 | 0.814 | 11.1 | x | 36.4*
CCN(CC)S(=O)(=O)c1ccc(/C(O)=C(\C#N)c2nc3ccccc3n2C)cc1 | 10.7 | 1.69 | 10.7 | -2.23* | -1.5
CC(Oc1c(Cl)cccc1Cl)C1=NCCN1 (stereo unspecified) | x | 0.545 | x | x | x
CCn1c(N2CCC(Cc3ccccc3)CC2)nc2c1c(=O)[nH]c(=O)n2C | 3.6 | -0.0198 | 19.4 | 0.0772 | x
Cc1c(C(=O)OCCOC(C)C)[nH]c2c1C(=O)CC(c1ccco1)C2 (stereo unspecified) | 48.2* | 0.00783 | 7.2 | 0.459 | 5.4
COc1ccc(-c2[nH]ncc2/C=C(/C#N)C(=O)NC2CCCCCC2)cc1 | x | 2.85* | x | x | x
COc1ccc(-c2nc(C#N)c(N3CCC(C(N)=O)CC3)o2)cc1OC | x | -0.00581 | x | x | x
Cc1cc(C)c2nc(SCCc3ccccc3)nc(C)c2c1 | x | 0.0954 | x | x | x
O=C(NCc1nc2ncc(Br)cc2[nH]1)c1ccccc1 | -13.4 | -7.35* | -19.8 | -0.959 | -1.0
Cc1ccccc1CN1[C@@H](C(C)C)COCCS1(=O)=O | x | -0.133 | x | x | x
CCOC(=O)/C=C/c1ccc2c(c1)S(=O)(=O)N(c1cccc(OC)c1)[C@H]2CC(=O)OCC | x | 0.34 | x | x | x
O=C(Nc1ccc2c(c1)OC1(CCCC1)O2)C1CC1 | 4.3 | 0.523 | 10.5 | -0.27 | 4.8
COCCN1C(=O)C(O)=C(C(C)=O)C1c1ccc(OC)c(OC)c1 (stereo unspecified) | 3.7 | -0.0719 | 6.0 | 0.114 | 23.9*
CC(=O)N1CCc2cc(S(=O)(=O)NC(CC(C)C)C(=O)N3CCc4ccccc4C3)ccc21 (stereo unspecified) | 12.8 | -0.433 | 6.9 | 1.22 | 0.8
SMILES | HEK293 NFkB inh | hDAT+cocaine | AP complement | D1 allo mod | Ec RNAP inh
O=S(=O)(NCc1ccccn1)c1ccccc1 | x | -2.86* | x | x | x
O=C(Nc1cccc(-c2cn3cccnc3n2)c1)c1ccco1 | 12.5 | 2.39 | 0.1 | -4.04* | -18.5
COc1ccc2c(Cl)c(C(=O)NN)sc2c1 | x | 0.856 | x | x | x
CCC(=O)Nc1ccc2oc(-c3cccc(C)c3)nc2c1 | -34.2 | -0.321 | 10.2 | -3.45* | -1.6
CNC(=O)C(=O)NCCc1ccc(Cl)cc1 | x | -0.947 | x | x | x
CCc1nn2cc(-c3ccccc3)nc2s1 | -3.5 | -0.543 | 2.4 | -8.3* | 10.8
CN1C(C(=O)NCc2cccc(C(F)(F)F)c2)CC2Cn3c(nc4cc5ccccc5cc43)C21 (stereo unspecified) | x | 1.52* | x | x | x
